Measured values taken from publication PMC3640569 (Food biophysics, 2012).
≈ marks a conversion by molar mass, not a printed value. Where “and” joins values, the source holds several entries; their conditions need not be identical. Identical values can stand only once. Entries after “also recorded” stand apart in the source; their conditions may differ.

Columns and labels:
[1] = Organic phase solubility of PMF; format: physicochemical
How it was run: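 Thermal quenching: weighed PMF was stirred into MCT or LCT (corn oil) for 1 h at 90–100 °C, cooled to 25 °C and held up to 72 h. Crystals were inspected visually and by optical microscopy. Saturation concentration was the mean of four measurements at the highest PMF loadings.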

[2] = Aqueous phase solubility of PMF; format: physicochemical
How it was run: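 Solvent injection: 1 % PMF in DMSO was injected into aqueous solutions of water-soluble polymers (0–5 %) or polymer-free buffer, giving a final 56 µM PMF. Mixtures were stirred at 120 rpm for 72 h at 25 °C, then centrifuged (4000 rpm, 15 min) to remove crystals. Supernatant PMF was read by UV-vis at 330 nm against a calibration curve. Runs were done in duplicate or triplicate and reported as mean ± SD.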

[3] = Oil-water partition coefficient estimated from saturation concentrations; format: physicochemical
[4] = Encapsulation of PMF in oil-in-water nanoemulsions; format: physicochemical
How it was run: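 Oil phase was 1 wt% PMF dissolved in MCT at 90–100 °C. Aqueous phase was 2 wt% Tween 20 in 5 mM phosphate, pH 7.0. Both were kept above 50 °C, blended 2 min, then given five microfluidizer passes at 12,000 psi. Oil content was 2.5–20 % at a PMF:oil ratio of 1:100 (initial 0.56–5.6 mM). After storage, dispersed and total PMF (remixed sample) were measured by UV-vis at 330 nm.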

Theoretical prediction = assay: Theoretical prediction
How it was run: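 Calculated, not measured: maximum PMF dissolvable in the oil-water system at equilibrium was derived with a mass-balance equation (Eq. 1). Inputs were the masses of solute, oil and water and the experimentally measured saturation concentrations of PMF in each carrier oil (thermal quenching) and in buffer (solvent injection), assuming oil-water partitioning.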

[5] = Solubility of PMF in simulated small intestinal fluids; format: physicochemical; conditions: 0.05 % PVA or HPMC in SSIF
How it was run: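 PMF in DMSO was mixed with buffer, fasted SSIF or fed SSIF (150 mM NaCl, 10 mM CaCl₂, 15 mg/mL bile, 2.4 mg/mL lipase), with or without 0.05 % PVA or HPMC. Samples were stirred constantly for 72 h at 37 °C and centrifuged to remove crystals. Soluble PMF in the supernatant was measured by UV-vis at 330 nm.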

In vitro digestion model = format: in vitro ADME; conditions: 20 wt% MCT nanoemulsion, 2.8 mM PMF, Fa-SSIF
How it was run: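 A nanoemulsion (20 wt% MCT, 2 wt% Tween 20, 2.8 mM PMF) was added to fasted SSIF (100 mM NaCl, 5 mM CaCl₂, 5 mg/mL bile extract, 0.6 mg/mL lipase, 5 mM phosphate). It was equilibrated 10 min to 37 °C at pH 7.00, and lipolysis was started with pancreatic extract. pH was held by pH-stat with 2 M NaOH. Timed samples were stopped with 4-BBBA and centrifuged (4000 rpm, 30 min, RT). The supernatant micelle phase was diluted 1:10 in DMSO and read at 330 nm. Done in triplicate.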

[6] = cited from earlier work
[7] = rat, 2 to 9 mg per day in a 71 kcal per day diet; cited from earlier work

COc1ccc(-c2cc(=O)c3c(O)c(OC)c(OC)c(OC)c3o2)cc1 [PMF, 5-hydroxy-6,7,8,4'-tetramethoxy-flavone]
saturation concentration in the oil phase (CSO*) ([1]; LCT): around 1.55 mg/mL | saturation concentration in the oil phase (CSO*) ([1]; LCT (corn oil), 25 °C, 72 h storage): 4.2 mM and 4.2 ± 0.4 mM | saturation concentration in the oil phase (CSO*) ([1]; MCT): ~2.2 mg/mL | solubility at 72 h ([1]; oil phases (LCT, MCT), 25 °C, oil or lipid, thermodynamic from solid): 4 to 6 mM (≈ 1430 to 2150 µg/mL) | PMF solubilized per 100 g of solution ([2]; 0.5 % HPMC aqueous phase): about 0.36 mg per 100 g | increase in PMF concentration in aqueous phase by water-soluble polymers ([2]; certain types and amounts of polymer (HPMC, PVA)): ~10 fold | saturation concentration in water / buffer solution ([2]; no polymer, 25 °C, 72 h): 0.93 µM and ≈ 0.93 µM | effect of polymer on aqueous solubility ([2]; polyethylene glycol (PEG)): ineffective at increasing solubility; also recorded: little effect | solubility kinetic at 72 h ([2]; pure buffer solution, 25 °C, aqueous buffer, kinetic from dmso stock): 0.33 µg/mL (≈ 0.921 µM) | effect of polymer on aqueous solubility ([2]; β-cyclodextrin (CD)): ineffective at increasing solubility; also recorded: little effect | oil-water partition coefficient KOW (=CSO*/CSW*) ([3]; LCT / buffer): about 4,520 | oil-water partition coefficient KOW (=CSO*/CSW*) ([3]; MCT / buffer): ~6,560 | encapsulation efficiency ([4]; 2.5 % fat (MCT), 20 days storage): 21% | encapsulated PMF in nanoemulsion ([4]; 2.5 % fat (MCT), initial 0.56 mM PMF, 20 days storage): ≈ 0.12 mM | encapsulation efficiency ([4]; 5 % fat (MCT), 20 days storage): 21% | encapsulated PMF in nanoemulsion ([4]; 5 % fat (MCT), initial 1.4 mM PMF, 20 days storage): ~0.29 mM | encapsulation efficiency ([4]; 10 % fat (MCT), 20 days storage): 20% | encapsulated PMF in nanoemulsion ([4]; 10 % fat (MCT), initial 2.8 mM PMF, 20 days storage): ~0.55 mM | encapsulation efficiency ([4]; 20 % fat (MCT), 20 days storage): 42% | encapsulated PMF in nanoemulsion ([4]; 20 % fat (MCT), initial 5.6 mM PMF, 20 days storage): ~2.33 mM | encapsulation efficiency ([4]; 20 wt% LCT, initial PMF 5.6 mM, 72 h): around 48% | encapsulation efficiency ([4]; 20 wt% MCT, initial PMF 5.6 mM, 72 h): ~69% | encapsulation efficiency ([4]; 20 wt% oil (LCT or MCT), initial PMF 0.56, 1.4 and 2.8 mM, 72 h): 75 to 100% | soluble PMF at saturation predicted using Eq. 1 (Theoretical prediction; 2.5 % fat MCT nanoemulsion): 0.15 mM | soluble PMF at saturation predicted using Eq. 1 (Theoretical prediction; 5 % fat MCT nanoemulsion): 0.31 mM | soluble PMF at saturation predicted using Eq. 1 (Theoretical prediction; 10 % fat MCT nanoemulsion): 0.61 mM | soluble PMF at saturation predicted using Eq. 1 (Theoretical prediction; 20 % fat MCT nanoemulsion): 1.22 mM | saturation concentration calculated using Eq. 1 (Theoretical prediction; 20 wt% LCT nanoemulsion): 0.84 mM | effect of water-soluble polymers on solubility in SSIFs [5]: little influence | concentration of PMF in the micelle phase (In vitro digestion model; after 3 min digestion): around 3 µM | concentration of PMF in the micelle phase (In vitro digestion model; after 120 min digestion): around 16 µM | reported saturation level in pure water [6]: ≈ 0.9 µM

COc1ccc(-c2cc(=O)c3c(OC)c(OC)c(OC)c(OC)c3o2)cc1OC [nobiletin]
anti-carcinogenic effect [7]: significant anti-carcinogenic effect
